Measured values gathered from unrelated publications.
Lines come from different studies, so protocols differ.
Observed: cell growth or viability

SMILES | cell line | assay | conditions | endpoint | value
CC(=O)Nc1cccc(-n2c(=O)n(C3CC3)c(=O)c3c(Nc4ccc(I)cc4F)n(C)c(=O)c(C)c32)c1 | Calu-6 | resazurin | 6.25 nM, 72 h | viability | 74.2%
COc1cc(Nc2nccc(-c3cnn4nc(OC)ccc34)n2)cc(C(F)(F)F)c1 | SK-LU-1 | ATP luminescence | – | IC50 | 1.1 µM
CC(=O)c1c(C)c2cnc(Nc3ccc(N4CCNCC4)cn3)nc2n(C2CCCC2)c1=O | BT-474 | resazurin | – | GI50 | 0.2 µM
CC(=O)OC[C@H]1O[C@@H]([S-])[C@H](OC(C)=O)[C@@H](OC(C)=O)[C@@H]1OC(C)=O.CCP(CC)CC.[Au+] | KB 3-1 | WST-1 | – | Kb | 0.1 µM
Oc1nc(-c2ccc(C(F)(F)F)cc2)nc2c1CSCC2 | MB002 | – | 7 days | IC50 | > 10 µM
CCCCCCCCCC(=O)N[C@@H](Cc1c[nH]c2ccccc12)C(=O)N[C@H](CC(N)=O)C(=O)N[C@@H](CC(=O)O)C(=O)N[C@@H]1C(=O)NCC(=O)N[C@@H](CCCNC(=O)CCC(=O)N2Cc3ccccc3-c3c(nnn3CCC[C@H](NC(=O)CCCCC[N+]3=C(C=CC4=CC(=CC=C5N(C)c6ccccc6C5(C)C)CCC4)C(C)(C)c4ccccc43)C(=O)NCCCCNC(=O)CCC(=O)N3Cc4ccccc4-c4c(nnn4CCOCCOCCOCCNC(=O)CN4CCN(CC(=O)NCCNC(=O)c5cccc(O)c5O)CCN(CC(=O)NCCNC(=O)c5cccc(O)c5O)CCN(CC(=O)NCCNC(=O)c5cccc(O)c5O)CC4)-c4ccccc43)-c3ccccc32)C(=O)N[C@@H](CC(=O)O)C(=O)N[C@H](C)C(=O)N[C@@H](CC(=O)O)C(=O)NCC(=O)N[C@H](CO)C(=O)N[C@@H]([C@H](C)CC(=O)O)C(=O)N[C@@H](CC(=O)c2ccccc2N)C(=O)O[C@@H]1C | KB 3-1 | WST-1 | – | Kb | > 64 µM
COc1cc2c(Nc3ccc(Br)cc3F)ncnc2cc1OCC1CCN(C)CC1 | BT-474 | ATP luminescence | 72 h | GI50 | 5.91 µM
CC(C)C[C@H](NC(=O)[C@H](Cc1ccccc1)NC(=O)c1cnccn1)B(O)O | MB002 | – | 7 days | IC50 | 0.00313 µM
COc1ccc(-c2ccc(-c3ccc(C(=N)N)nc3)s2)cc1Cl | SK-MEL-5 | SRB | – | GI50 | 1.82 µM
CO[C@H]1C[C@@H]2CC[C@@H](C)[C@@](O)(O2)C(=O)C(=O)N2CCCC[C@H]2C(=O)O[C@H]([C@H](C)C[C@@H]2CC[C@@H](O)[C@H](OC)C2)CC(=O)[C@H](C)/C=C(\C)[C@@H](O)[C@@H](OC)C(=O)[C@H](C)C[C@H](C)/C=C/C=C/C=C/1C | MB002 | – | 7 days | IC50 | 0.0065 µM
CC(C)C[C@H](NC(=O)[C@H](Cc1ccccc1)NC(=O)c1cnccn1)B(O)O | SW948 | ATP luminescence | – | IC50 | 0.012 µM
